The record followed here is ChEMBL document CHEMBL2034835, “A solvent free, four-component synthesis and 1,3-dipolar cycloaddition of 4(H)-pyrans with nitrile oxides: synthesis and discovery of antimycobacterial activity of enantiomerically pure 1,2,4-oxadiazoles” (2012).

Molecules are shown by their SMILES. In brackets after ≈: the same amount, converted by molar mass.

The test system of the first assay is Mycobacterium tuberculosis. The experiment in a line: Antitubercular activity against Mycobacterium tuberculosis H37Rv after 28 days by agar dilution method. It counts as functional.
Conditions: not given
Summed up: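 Agar dilution, following NCCLS guidance, on Middlebrook 7H11 with OADC supplement containing ten-fold serial dilutions of drug. H37Rv inoculum was taken from fresh 7H11/OADC slants, adjusted to 1 mg/mL wet weight in 0.05% Tween 80 saline and diluted 10^-2 to about 10^7 cfu/mL. 5 µL was spotted per tube and incubated at 37 °C for 28 days. MIC is the lowest concentration giving complete growth inhibition.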
On to `C[C@H](c1ccccc1)N1CC2=C(OC(N)=C(c3nc(-c4ccccc4)no3)C2c2ccccc2)/C(=C/c2ccccc2)C1` (stereo in doubt; 9a), for which the MIC – broadly, the smallest concentration in the dilution series that meets the test's criterion for growth inhibition – is 11.07 µM (≈ 6.25 µg/mL). As for `C[C@H](c1ccccc1)N1CC2=C(OC(N)=C(c3nc(-c4ccc(Cl)cc4)no3)C2c2ccccc2)/C(=C/c2ccccc2)C1` (stereo in doubt; 9b), the MIC came to 5.22 µM (≈ 3.13 µg/mL). Same read-out and setting: as for `Cc1ccc(/C=C2\CN([C@H](C)c3ccccc3)CC3=C2OC(N)=C(c2nc(-c4ccc(Cl)cc4)no2)C3c2ccc(C)cc2)cc1` (stereo in doubt; 9d), the figure is 2.49 µM (≈ 1.56 µg/mL). Same read-out and setting: as for `C[C@H](c1ccccc1)N1CC2=C(OC(N)=C(c3nc(-c4ccc(Cl)cc4)no3)C2c2ccccc2Cl)/C(=C/c2ccccc2Cl)C1` (stereo in doubt; 9f), the figure is 0.6 µM (≈ 0.401 µg/mL); as for `C[C@H](c1ccccc1)N1CC2=C(OC(N)=C(c3nc(-c4ccc(Cl)cc4)no3)C2c2ccc(Cl)cc2Cl)/C(=C/c2ccc(Cl)cc2Cl)C1` (stereo in doubt; 9h), 0.27 µM (≈ 0.199 µg/mL); as for `C[C@H](c1ccccc1)N1CC2=C(OC(N)=C(c3nc(-c4ccccc4)no3)C2c2cccc3ccccc23)/C(=C/c2cccc3ccccc23)C1` (stereo in doubt; 9i), 18.8 µM (≈ 12.5 µg/mL).

The compound `C[C@H](c1ccccc1)N1CC2=C(OC(N)=C(c3nc(-c4ccccc4)no3)C2c2ccccc2)/C(=C/c2ccccc2)C1` (stereo in doubt; 10a) gave an MIC of 2.76 µM (≈ 1.56 µg/mL).

The compound `C[C@H](c1ccccc1)N1CC2=C(OC(N)=C(c3nc(-c4ccc(Cl)cc4)no3)C2c2ccccc2)/C(=C/c2ccccc2)C1` (stereo in doubt; 10b) returned an MIC of 2.6 µM (≈ 1.56 µg/mL).

Regarding `Cc1ccc(/C=C2\CN([C@H](C)c3ccccc3)CC3=C2OC(N)=C(c2nc(-c4ccccc4)no2)C3c2ccc(C)cc2)cc1` (stereo in doubt; 10c), the MIC was found to be 5.28 µM (≈ 3.13 µg/mL). As for `Cc1ccc(/C=C2\CN([C@H](C)c3ccccc3)CC3=C2OC(N)=C(c2nc(-c4ccc(Cl)cc4)no2)C3c2ccc(C)cc2)cc1` (stereo in doubt; 10d), the MIC worked out at 0.64 µM (≈ 0.401 µg/mL).

`C[C@H](c1ccccc1)N1CC2=C(OC(N)=C(c3nc(-c4ccccc4)no3)C2c2ccccc2Cl)/C(=C/c2ccccc2Cl)C1` (stereo in doubt; 10e) returned an MIC of 0.63 µM (≈ 0.399 µg/mL).

`C[C@H](c1ccccc1)N1CC2=C(OC(N)=C(c3nc(-c4ccc(Cl)cc4)no3)C2c2ccccc2Cl)/C(=C/c2ccccc2Cl)C1` (stereo in doubt; 10f): the MIC came to 0.15 µM (≈ 0.1 µg/mL). Still for that read-out and setting: as for `C[C@H](c1ccccc1)N1CC2=C(OC(N)=C(c3nc(-c4ccccc4)no3)C2c2ccc(Cl)cc2Cl)/C(=C/c2ccc(Cl)cc2Cl)C1` (stereo in doubt; 10g), the figure is 0.57 µM (≈ 0.4 µg/mL). With `C[C@H](c1ccccc1)N1CC2=C(OC(N)=C(c3nc(-c4ccc(Cl)cc4)no3)C2c2ccc(Cl)cc2Cl)/C(=C/c2ccc(Cl)cc2Cl)C1` (stereo in doubt; 10h), the MIC is 0.07 µM (≈ 0.0516 µg/mL).

On to `C[C@H](c1ccccc1)N1CC2=C(OC(N)=C(c3nc(-c4ccccc4)no3)C2c2cccc3ccccc23)/C(=C/c2cccc3ccccc23)C1` (stereo in doubt; 10i), for which the MIC worked out at 4.71 µM (≈ 3.13 µg/mL). In the case of `C[C@H](c1ccccc1)N1CC2=C(OC(N)=C(c3nc(-c4ccc(Cl)cc4)no3)C2c2cccc3ccccc23)/C(=C/c2cccc3ccccc23)C1` (stereo in doubt; 10j), the MIC amounted to 4.48 µM (≈ 3.13 µg/mL).

The same assay, now with this note: Mycobacterium tuberculosis, H37Rv, 672 h; read-out: MIC.
Regarding `Cc1ccc(/C=C2\CN([C@H](C)c3ccccc3)CC3=C2OC(N)=C(c2nc(-c4ccccc4)no2)C3c2ccc(C)cc2)cc1` (stereo in doubt; 9c), the minimum inhibitory concentration (MIC) stood at 10.5 µM (≈ 6.25 µg/mL). Consider `C[C@H](c1ccccc1)N1CC2=C(OC(N)=C(c3nc(-c4ccccc4)no3)C2c2ccccc2Cl)/C(=C/c2ccccc2Cl)C1` (stereo in doubt; 9e), for which the MIC was determined as 1.23 µM (≈ 0.779 µg/mL). On to `C[C@H](c1ccccc1)N1CC2=C(OC(N)=C(c3nc(-c4ccccc4)no3)C2c2ccc(Cl)cc2Cl)/C(=C/c2ccc(Cl)cc2Cl)C1` (stereo in doubt; 9g), for which the MIC was determined as 1.11 µM (≈ 0.78 µg/mL). On to `C[C@H](c1ccccc1)N1CC2=C(OC(N)=C(c3nc(-c4ccc(Cl)cc4)no3)C2c2cccc3ccccc23)/C(=C/c2cccc3ccccc23)C1` (stereo in doubt; 9j), for which the MIC was 8.94 µM (≈ 6.25 µg/mL).

Turning to `CC[C@@H](CO)NCCN[C@@H](CC)CO` [ETHAMBUTOL], the MIC was found to be 7.64 µM (≈ 1.56 µg/mL). As to `NNC(=O)c1ccncc1` [ISONIAZID], the MIC is 0.36 µM (≈ 0.0494 µg/mL). As to `CO[C@H]1/C=C/O[C@@]2(C)Oc3c(C)c(O)c4c(O)c(c(/C=N/N5CCN(C)CC5)c(O)c4c3C2=O)NC(=O)/C(C)=C\C=C\[C@H](C)[C@H](O)[C@@H](C)[C@@H](O)[C@@H](C)[C@H](OC(C)=O)[C@@H]1C` [RIFAMPIN], the MIC was found to be 0.12 µM (≈ 0.0988 µg/mL).

A further assay has as its system Mycobacterium tuberculosis. The experiment in a line: Ratio of rifampicin MIC to compound MIC for Mycobacterium tuberculosis H37Rv. It counts as functional.
Conditions: not given
Regarding `C[C@H](c1ccccc1)N1CC2=C(OC(N)=C(c3nc(-c4ccc(Cl)cc4)no3)C2c2ccc(Cl)cc2Cl)/C(=C/c2ccc(Cl)cc2Cl)C1` (stereo in doubt; 10h), the Ratio is 1.7.

A further assay concerns Mycobacterium tuberculosis. Description: Ratio of isoniazid MIC to compound MIC for Mycobacterium tuberculosis H37Rv. It counts as functional.
Conditions: not given
Regarding `C[C@H](c1ccccc1)N1CC2=C(OC(N)=C(c3nc(-c4ccc(Cl)cc4)no3)C2c2ccc(Cl)cc2Cl)/C(=C/c2ccc(Cl)cc2Cl)C1` (stereo in doubt; 10h), the Ratio is reported as 5.1.

Another assay concerns Mycobacterium tuberculosis. Description: Ratio of ciprofloxacin MIC to compound MIC for Mycobacterium tuberculosis H37Rv. It counts as functional.
Conditions: not given
On to `C[C@H](c1ccccc1)N1CC2=C(OC(N)=C(c3nc(-c4ccc(Cl)cc4)no3)C2c2ccc(Cl)cc2Cl)/C(=C/c2ccc(Cl)cc2Cl)C1` (stereo in doubt; 10h), for which the Ratio turned out to be 67.3.

The subject of a further assay is Mycobacterium tuberculosis. The experiment in a line: Ratio of ethambutol MIC to compound MIC for Mycobacterium tuberculosis H37Rv.
Conditions: not given
It counts as functional.
Turning to `C[C@H](c1ccccc1)N1CC2=C(OC(N)=C(c3nc(-c4ccc(Cl)cc4)no3)C2c2ccc(Cl)cc2Cl)/C(=C/c2ccc(Cl)cc2Cl)C1` (stereo in doubt; 10h), the Ratio amounted to 109.
